Data reported in ChEMBL document CHEMBL1165906, “Cytotoxic N-(fluorenyl-9-methoxycarbonyl) (Fmoc)-dipeptides: structure-activity relationships and synergistic studies” (Eur J Med Chem, 2010).
Active and inactive are the calls of the source. No cut-off for these calls is given here.

Columns and labels:
HepG2 = assay: Cytotoxicity against human HepG2 cells after 72 hrs by MTT assay; type: functional, cell-based; settings: HepG2, 72 h
Method in brief: (§1)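 Freshly trypsinized cells were seeded at 5000–10,000 per well in 96-well plates. Attached cells were given MTT (0.5 mg/ml, 1 h), solubilized in DMSO and read at 550 nm. IC₅₀ came from survival curves as mean ± S.E.M., n = 2.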

[1] = Cytotoxicity against human Hep3B cells after 72 hrs by MTT assay; type: functional, cell-based, Hep 3B2; method in brief: as §1
MCF7 = assay: Cytotoxicity against human MCF7 cells after 72 hrs by MTT assay; type: functional, cell-based; settings: MCF7, 72 h
Method in brief: (§2)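 Freshly trypsinized cells were seeded at 5000–10,000 per well in 96-well plates. […] Attached cells were given MTT (0.5 mg/ml, 1 h), solubilized in DMSO and read at 550 nm. IC₅₀ came from survival curves as mean ± S.E.M., n = 2.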

A549 = assay: Cytotoxicity against human A549 cells after 72 hrs by MTT assay; type: functional, cell-based; settings: A549, 72 h; method in brief: as §2
Ca9-22 = assay: Cytotoxicity against human Ca9-22 cells after 72 hrs by MTT assay; type: functional, cell-based; settings: Ca9-22, 72 h; method in brief: as §2
MDA-MB-231 = assay: Cytotoxicity against human MDA-MB-231 cells after 72 hrs by MTT assay; type: functional, cell-based; settings: MDA-MB-231, 72 h; method in brief: as §2
Hepatitis C virus [2] = assay: Antiviral activity against HCV infected in human Huh7 cells assessed as inhibition of viral replication at 10 uM after 4 days; type: functional, Hepacivirus hominis; settings: Huh-7, 96 h
Method in brief: (§3)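 Ava5 cells, Huh-7 hepatoma cells carrying a subgenomic HCV replicon, seeded at 5 ×10⁴ per well in 24-well plates and treated for 4 days. Cell extracts were normalized by protein assay and 5 µg was run on 8% SDS-PAGE and transferred to PVDF. Blots were blocked in 5% skim milk and probed for NS3 with GAPDH as loading control. Signals came from HRP secondaries and ECL and were quantified by densitometry.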

Hepatitis C virus [3] = assay: Antiviral activity against HCV infected in human Huh7 cells assessed as inhibition of viral replication at 5 uM after 4 days; type: functional, organism-based; settings: Hepacivirus hominis, Huh-7; method in brief: as §3

Row | SMILES | IC50 (HepG2) | IC50 [1] | IC50 (MCF7) | IC50 (A549) | IC50 (Ca9-22) | IC50 (MDA-MB-231) | inhibition at 10 µM (Hepatitis C virus [2]) | inhibition (Hepatitis C virus [3])
1 | O=C(N[C@@H](Cc1ccc2ccccc2c1)C(=O)N[C@H](COC(=O)c1ccccc1)Cc1ccccc1)OCC1c2ccccc2-c2ccccc21 | > 55 µM | > 55 µM | > 55 µM | > 55 µM | > 55 µM | > 55 µM |  | 
2 | O=C(N[C@@H](Cc1ccc(O)cc1)C(=O)N[C@H](COC(=O)c1ccccc1)Cc1ccccc1)OCC1c2ccccc2-c2ccccc21 | > 55 µM |  |  |  |  |  |  | 
3 | CC(C)[C@H](NC(=O)OCC1c2ccccc2-c2ccccc21)C(=O)N[C@H](CO)Cc1ccccc1 |  | > 55 µM | > 55 µM | > 55 µM |  | > 55 µM |  | 
4 | CC(=O)OC[C@@H](Cc1ccccc1)NC(=O)[C@H](Cc1ccc2ccccc2c1)NC(=O)OCC1c2ccccc2-c2ccccc21 |  |  |  |  |  | > 55 µM |  | 
5 | COc1cccc2c1C(=O)c1c(O)c3c(c(O)c1C2=O)C[C@@](O)(C(=O)CO)C[C@@H]3O[C@H]1C[C@H](N)[C@H](O)[C@H](C)O1 [DOXORUBICIN] |  |  |  | 0.4 µM | 1.3 µM | 0.1 µM |  | 
6 | O=C(N[C@@H](Cc1ccccc1)C(=O)N[C@@H](CO)Cc1ccccc1)OCC1c2ccccc2-c2ccccc21 | > 55 µM | > 55 µM | > 55 µM | > 55 µM | > 55 µM | > 55 µM |  | 
7 | O=C(N[C@@H](Cc1c[nH]c2ccccc12)C(=O)N[C@@H](COC(=O)c1ccccc1)Cc1ccccc1)OCC1c2ccccc2-c2ccccc21 |  |  |  |  |  |  | 72% | inactive
8 | O=C(N[C@@H](Cc1ccc2ccccc2c1)C(=O)N[C@@H](COC(=O)c1ccccc1)Cc1ccccc1)OCC1c2ccccc2-c2ccccc21 |  |  |  |  |  | > 55 µM |  | 
9 | O=C(N[C@@H](Cc1ccc2ccccc2c1)C(=O)N[C@H](CO)Cc1ccccc1)OCC1c2ccccc2-c2ccccc21 |  | > 55 µM | > 55 µM |  |  | > 55 µM |  | 
10 | CC(=O)OC[C@@H](Cc1ccccc1)NC(=O)[C@H](Cc1ccc(O)cc1)NC(=O)OCC1c2ccccc2-c2ccccc21 |  |  | > 55 µM | > 55 µM |  | > 55 µM |  | 
11 | O=C(N[C@@H](Cc1ccccc1)C(=O)N[C@H](COC(=O)c1ccccc1)Cc1ccccc1)OCC1c2ccccc2-c2ccccc21 | > 55 µM | > 55 µM | > 55 µM |  | > 55 µM | > 55 µM |  | 
12 | O=C(N[C@@H](Cc1ccc(O)cc1)C(=O)N[C@H](CO)Cc1ccccc1)OCC1c2ccccc2-c2ccccc21 |  |  | > 55 µM | > 55 µM |  | > 55 µM |  | 
13 | CC(C)[C@H](NC(=O)OCC1c2ccccc2-c2ccccc21)C(=O)N[C@@H](COC(=O)c1ccccc1)Cc1ccccc1 | > 55 µM |  | > 55 µM | > 55 µM |  | > 55 µM |  | 
14 | CC(=O)OC[C@H](Cc1ccccc1)NC(=O)[C@H](Cc1ccc2ccccc2c1)NC(=O)OCC1c2ccccc2-c2ccccc21 |  | > 55 µM |  |  |  |  |  | 
15 | O=C(N[C@@H](Cc1ccccc1)C(=O)N[C@@H](COC(=O)c1ccccc1)Cc1ccccc1)OCC1c2ccccc2-c2ccccc21 |  | > 55 µM | > 55 µM |  | > 55 µM | > 55 µM |  | 
16 | CC(=O)OC[C@H](Cc1ccccc1)NC(=O)[C@H](Cc1ccc(O)cc1)NC(=O)OCC1c2ccccc2-c2ccccc21 |  | > 55 µM | > 55 µM | > 55 µM | > 55 µM | > 55 µM |  | 
17 | O=C(N[C@@H](Cc1ccc(O)cc1)C(=O)N[C@@H](COC(=O)c1ccccc1)Cc1ccccc1)OCC1c2ccccc2-c2ccccc21 | > 55 µM | > 55 µM | > 55 µM |  |  | > 55 µM | 87% | inactive
18 | O=C(N[C@@H](Cc1ccccc1)C(=O)N[C@H](CO)Cc1ccccc1)OCC1c2ccccc2-c2ccccc21 | > 55 µM | > 55 µM | > 55 µM | > 55 µM | > 55 µM | > 55 µM |  | 
19 | CC(=O)OC[C@H](Cc1ccccc1)NC(=O)[C@@H](NC(=O)OCC1c2ccccc2-c2ccccc21)C(C)C |  | > 55 µM | > 55 µM | > 55 µM | > 55 µM | > 55 µM |  | 
20 | CC(=O)OC[C@H](Cc1ccccc1)NC(=O)[C@H](Cc1ccccc1)NC(=O)OCC1c2ccccc2-c2ccccc21 | > 55 µM | > 55 µM | > 55 µM |  | > 55 µM | > 55 µM |  | 
21 | CC(C)[C@H](NC(=O)OCC1c2ccccc2-c2ccccc21)C(=O)N[C@H](COC(=O)c1ccccc1)Cc1ccccc1 | > 55 µM | > 55 µM | > 55 µM | > 55 µM |  | > 55 µM |  | 
22 | O=C(N[C@@H](Cc1ccc2ccccc2c1)C(=O)N[C@@H](CO)Cc1ccccc1)OCC1c2ccccc2-c2ccccc21 |  |  | > 55 µM | > 55 µM |  | > 55 µM |  | 
23 | O=C(N[C@@H](Cc1c[nH]c2ccccc12)C(=O)N[C@H](CO)Cc1ccccc1)OCC1c2ccccc2-c2ccccc21 |  | > 55 µM | > 55 µM |  | > 55 µM | > 55 µM |  | 
24 | CC(=O)OC[C@@H](Cc1ccccc1)NC(=O)[C@H](Cc1ccccc1)NC(=O)OCC1c2ccccc2-c2ccccc21 |  |  | > 55 µM |  |  |  |  | 
25 | CC(=O)OC[C@H](Cc1ccccc1)NC(=O)[C@H](Cc1c[nH]c2ccccc12)NC(=O)OCC1c2ccccc2-c2ccccc21 |  | > 55 µM | > 55 µM |  |  |  |  | 
26 | CC(C)[C@H](NC(=O)OCC1c2ccccc2-c2ccccc21)C(=O)N[C@@H](CO)Cc1ccccc1 |  |  | > 55 µM | > 55 µM |  | > 55 µM |  | 
